Laboratory results from ChEMBL document CHEMBL1909527, “Asymmetric synthesis and biological evaluation of N-cyclohexyl-4-[1-(2,4-dichlorophenyl)-1-(p-tolyl)methyl]piperazine-1-carboxamide as hCB1 receptor antagonists” (Eur J Med Chem, 2011).
Calls of active or inactive are those of the source. No cut-off for these calls is given here.

How the values were obtained:
[1] = AUC (0 to infinity) in Sprague-Dawley rat at 10 mg/kg, po by LC/MS/MS analysis; format: ADME, organism-based; parameters: time infinity, dose 10 mg/kg, route oral; conditions: plasma
How it was run: (§1)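 Sprague-Dawley rats dosed orally at 10 mg/kg; blood drawn at various time points into lithium heparin tubes, centrifuged, plasma stored at −20 °C until analysis. Values are mean ± SEM of at least three experiments.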

[2] = Oral bioavailability in Sprague-Dawley rat at 10 mg/kg by LC/MS/MS analysis; format: ADME, organism-based; conditions: in vivo; how it was run: as §1
[3] = Tmax in Sprague-Dawley rat at 10 mg/kg, po by LC/MS/MS analysis; format: ADME, organism-based; parameters: dose 10 mg/kg, route oral; conditions: in vivo; how it was run: as §1
[4] = Cmax in Sprague-Dawley rat at 10 mg/kg, po by LC/MS/MS analysis; format: ADME, organism-based; parameters: dose 10 mg/kg, route oral; conditions: in vivo; how it was run: as §1
[5] = Half life in Sprague-Dawley rat at 10 mg/kg, po by LC/MS/MS analysis; format: ADME, organism-based; parameters: dose 10 mg/kg, route oral; conditions: in vivo; how it was run: as §1
[6] = Ratio of drug level in brain to plasma in Sprague-Dawley rat at 10 mg/kg, po measured 9 hrs post dose by LC/MS/MS analysis; format: ADME, organism-based; parameters: dose 10 mg/kg, route oral; conditions: read-out: BPR
How it was run: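 Rats given 10 mg/kg orally and sacrificed at 3, 5 and 9 h post-dose; whole brain and blood collected and stored at −20 °C; brain/plasma ratio reported at 9 h. Mean ± SEM, at least three experiments.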

Mus musculus [7] = experiment: Antiobesity activity in diet-induced obese C57BL/6J mouse assessed as reduction in food intake at 10 mg/kg, po qd for 35 days; format: functional, organism-based; parameters: dose 10 mg/kg
How it was run: (§2)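 DIO mice aged 20–24 weeks, kept on high-fat diet throughout, group-housed at 25 °C on a 12 h/12 h light-dark cycle, conditioned to water gavage for 5 days. Dosed orally once daily for 35 days with vehicle (0.1% Tween 80) or compound at 10 mg/kg, 1 h before dark cycle; n = 9–10/group. Food intake and body weight measured weekly; visceral fat mass at study end.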

Mus musculus [8] = experiment: Antiobesity activity in diet-induced obese C57BL/6J mouse assessed as reduction of body weight at 10 mg/kg, po qd for 35 days; format: functional, organism-based; parameters: dose 10 mg/kg; how it was run: as §2
Cannabinoid receptor 2 = Cannabinoid receptor 2 (Homo sapiens, UniProt P34972); experiment: Displacement of [3H]-CP-55940 from human CB2 receptor expressed in CHO cells pretreated for 10 mins measured after 3 hrs by scintillation counting; format: cell-based
How it was run: (§3)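 Whole-cell binding in CHO cells stably expressing hCB1 or hCB2, serum-starved in serum-free F12 for 3 h, pretreated with varying compound concentrations 10 min, then [3H]-CP-55940 added; 3 h at 37 °C. Cells washed 5× with warm PBS, lysed in PBS/1% SDS, bound radioactivity counted. Triplicate; Ki from nonlinear-regression IC50 via Cheng-Prusoff; mean ± SEM, n = 3 independent experiments.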

Cannabinoid receptor 1 [9] = target: T1, Cannabinoid receptor 1 (Homo sapiens, UniProt P21554); experiment: Antagonist activity at human CB1 receptor expressed in CHO cells coexpressing Galpha15/16 assessed as inhibition of CP55940-induced Ca2+ release after 10 mins by micro plate reader assay; format: functional, cell-based
How it was run: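 CHO-hCB1 cells co-expressing Gα15/16 loaded with fluo-4 AM in HBSS (with […] sulfinpyrazone, pH 7.4) at 37 °C for 50 min, washed, then given test compound at various concentrations (DMSO final 1%) for 10 min at room temperature before CP55940 addition; intracellular calcium read at ex 485/em 525 nm. Triplicate; IC50 from dose-response curves, mean ± SEM, n = 3.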

Mus musculus [10] = experiment: Antiobesity activity in diet-induced obese C57BL/6J mouse assessed as reduction in visceral fat mass at 10 mg/kg, po qd for 35 days; format: functional, organism-based; parameters: dose 10 mg/kg; how it was run: as §2
Cannabinoid receptor 1 [11] = target: T1, Cannabinoid receptor 1; experiment: Displacement of [3H]-CP-55940 from human CB1 receptor expressed in CHO cells pretreated for 10 mins measured after 3 hrs by scintillation counting; format: cell-based; how it was run: as §3

T1 sequence (P21554 whole entry): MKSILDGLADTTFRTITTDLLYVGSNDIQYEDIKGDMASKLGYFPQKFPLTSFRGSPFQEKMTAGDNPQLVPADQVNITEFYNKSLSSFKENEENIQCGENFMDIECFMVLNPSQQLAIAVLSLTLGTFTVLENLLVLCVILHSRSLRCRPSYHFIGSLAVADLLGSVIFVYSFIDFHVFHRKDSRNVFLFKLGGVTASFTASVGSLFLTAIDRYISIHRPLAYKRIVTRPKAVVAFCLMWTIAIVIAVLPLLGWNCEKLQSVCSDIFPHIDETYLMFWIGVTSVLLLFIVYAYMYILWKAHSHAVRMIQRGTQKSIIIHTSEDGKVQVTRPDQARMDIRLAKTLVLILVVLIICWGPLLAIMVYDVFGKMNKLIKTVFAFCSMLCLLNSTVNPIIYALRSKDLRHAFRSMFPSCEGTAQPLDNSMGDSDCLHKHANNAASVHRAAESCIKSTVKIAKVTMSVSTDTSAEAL
Sequence of Cannabinoid receptor 2 (P34972 whole entry): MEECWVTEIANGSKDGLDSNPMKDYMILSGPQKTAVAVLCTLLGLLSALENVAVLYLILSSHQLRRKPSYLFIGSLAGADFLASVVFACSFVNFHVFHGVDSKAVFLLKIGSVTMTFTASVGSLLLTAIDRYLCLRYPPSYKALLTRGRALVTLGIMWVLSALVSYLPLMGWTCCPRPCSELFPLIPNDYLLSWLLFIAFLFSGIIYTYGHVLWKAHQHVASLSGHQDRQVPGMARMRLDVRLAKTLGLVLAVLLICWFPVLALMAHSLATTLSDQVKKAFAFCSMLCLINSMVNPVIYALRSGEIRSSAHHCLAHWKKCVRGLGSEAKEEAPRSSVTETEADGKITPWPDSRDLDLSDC

Cc1ccc(C(c2ccc(Cl)cc2Cl)N2CCN(C(=O)NC3CCCCC3)CC2)cc1 (racemic)
AUC(0-inf) [1]: 883 ng·h/mL
bioavailability [2]: 8%
Tmax [3]: 2.4 h
Cmax [4]: 180 ng/mL
half-life [5]: 138 min
Kp at 9 h [6]: 0.91

Cc1ccc([C@H](c2ccc(Cl)cc2Cl)N2CCN(C(=O)NC3CCCCC3)CC2)cc1
AUC(0-inf) [1]: 655 ng·h/mL
bioavailability [2]: 15%
Activity (Mus musculus [7]): inactive
Activity (Mus musculus [8]): Active
Ki (Cannabinoid receptor 2): 227 nM
IC50 (Cannabinoid receptor 1 [9]): 0.9 nM
Activity (Mus musculus [10]): Active
Tmax [3]: 1.2 h
Cmax [4]: 116 ng/mL
Ki (Cannabinoid receptor 1 [11]): 0.2 nM
half-life [5]: 228 min
Kp at 9 h [6]: 0.88

Cc1ccc([C@@H](c2ccc(Cl)cc2Cl)N2CCN(C(=O)NC3CCCCC3)CC2)cc1
AUC(0-inf) [1]: 695 ng·h/mL
bioavailability [2]: 6%
Activity (Mus musculus [7]): inactive
Activity (Mus musculus [8]): inactive
Ki (Cannabinoid receptor 2): 242 nM
IC50 (Cannabinoid receptor 1 [9]): 21.5 nM
Tmax [3]: 1.3 h
Cmax [4]: 128 ng/mL
Ki (Cannabinoid receptor 1 [11]): 1.1 nM
half-life [5]: 204 min
Kp at 9 h [6]: 1.42
